Test results reported in the M2OR odorant receptor database.
Numbering of substitutions follows the chain as printed.

These compounds were tested against T1, OR7G1 (Homo sapiens) (UniProt Q8NGA0). Details: stereoisomer not certain.
T1 sequence (whole entry): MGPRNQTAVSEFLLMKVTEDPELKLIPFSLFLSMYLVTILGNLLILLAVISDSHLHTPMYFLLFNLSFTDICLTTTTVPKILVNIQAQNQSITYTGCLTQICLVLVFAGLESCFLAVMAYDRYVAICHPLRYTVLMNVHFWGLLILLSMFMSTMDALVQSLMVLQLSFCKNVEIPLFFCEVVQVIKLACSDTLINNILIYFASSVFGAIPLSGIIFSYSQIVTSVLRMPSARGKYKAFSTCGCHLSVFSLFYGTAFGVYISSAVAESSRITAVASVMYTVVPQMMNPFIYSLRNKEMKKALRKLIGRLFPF
Method in brief: (§1)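 Each entry records the cell line, G-protein, co-transfected protein and tags used. Methods varied with the source, often transient luciferase assays in mammalian cell lines. A receptor–molecule pair is called responsive (active) if the original authors judged its signal statistically different from baseline and non-responsive (inactive) otherwise.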

Odorant receptor agonist call, inactive:
CCCC(S)CCOC(C)=O (stereo not drawn)
CCCCCC(S)C(C)CO (stereo not drawn)
CC(CO)CS (stereo not drawn)
CCCCCC(=O)C(C)C(C)=O (stereo not drawn)
CC(=O)c1c(C)c([N+](=O)[O-])c(C(C)(C)C)c([N+](=O)[O-])c1C
CCC1OC(=O)C(O)=C1C (stereo not drawn)
CCCCCCC=CCCC=O
CC1=C(O)C(=O)C(C)O1 (stereo not drawn)
CCC1OC(C)=C(O)C1=O (stereo not drawn)
CCC(S)C(C)CO (stereo not drawn)
CC1CCCCCCCCCCCCC(=O)C1 (stereo not drawn)
CCCCC(S)C(C)CO (stereo not drawn)
Cc1cnc(C)c(C)n1
CC1=C(O)C(=O)OC1C (stereo not drawn)
CC1=NC(C)C(C)S1 (stereo not drawn)

These compounds were tested against T2, OR7G2 (Homo sapiens) (UniProt Q8NG99). Details: stereoisomer not certain.
T2 sequence (whole entry): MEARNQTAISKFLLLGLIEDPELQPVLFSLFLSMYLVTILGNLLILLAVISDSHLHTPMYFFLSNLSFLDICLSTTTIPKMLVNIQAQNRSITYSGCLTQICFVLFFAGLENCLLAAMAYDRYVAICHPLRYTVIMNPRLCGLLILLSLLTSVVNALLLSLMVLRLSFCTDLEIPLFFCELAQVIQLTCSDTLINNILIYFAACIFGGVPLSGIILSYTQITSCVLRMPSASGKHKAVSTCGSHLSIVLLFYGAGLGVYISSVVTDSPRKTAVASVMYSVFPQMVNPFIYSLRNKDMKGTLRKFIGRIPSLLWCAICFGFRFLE
Method in brief: as §1

Odorant receptor agonist call, inactive:
CCCCCC(S)C(C)CO (stereo not drawn)
CC(CO)CS (stereo not drawn)
CCCCCC(=O)C(C)C(C)=O (stereo not drawn)
CC(=O)c1c(C)c([N+](=O)[O-])c(C(C)(C)C)c([N+](=O)[O-])c1C
CCCCCCC=CCCC=O
CCC(S)C(C)CO (stereo not drawn)
CC1CCCCCCCCCCCCC(=O)C1 (stereo not drawn)
CCCCC(S)C(C)CO (stereo not drawn)

Each compound was assayed on T3, OR7G2. Details: stereoisomer not certain.
T3 sequence (whole entry): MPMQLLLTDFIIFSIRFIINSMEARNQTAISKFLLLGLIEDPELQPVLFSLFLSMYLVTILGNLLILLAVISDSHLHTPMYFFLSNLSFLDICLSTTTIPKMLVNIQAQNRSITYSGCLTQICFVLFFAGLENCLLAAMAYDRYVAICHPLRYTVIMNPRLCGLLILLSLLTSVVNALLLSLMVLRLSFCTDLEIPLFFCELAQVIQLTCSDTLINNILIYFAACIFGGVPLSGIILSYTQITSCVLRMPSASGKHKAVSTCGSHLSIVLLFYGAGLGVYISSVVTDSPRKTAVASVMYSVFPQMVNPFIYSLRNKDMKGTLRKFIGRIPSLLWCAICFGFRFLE
Method in brief: as §1

Odorant receptor agonist call, inactive:
CCCC(S)CCOC(C)=O (stereo not drawn)
CCC1OC(=O)C(O)=C1C (stereo not drawn)
CC1=C(O)C(=O)C(C)O1 (stereo not drawn)
CCC1OC(C)=C(O)C1=O (stereo not drawn)
Cc1cnc(C)c(C)n1
CC1=C(O)C(=O)OC1C (stereo not drawn)
CC1=NC(C)C(C)S1 (stereo not drawn)

What follows are compounds tested against T4, OR7G3 (Homo sapiens) (UniProt Q8NG95). Details: stereoisomer not certain.
T4 sequence (whole entry): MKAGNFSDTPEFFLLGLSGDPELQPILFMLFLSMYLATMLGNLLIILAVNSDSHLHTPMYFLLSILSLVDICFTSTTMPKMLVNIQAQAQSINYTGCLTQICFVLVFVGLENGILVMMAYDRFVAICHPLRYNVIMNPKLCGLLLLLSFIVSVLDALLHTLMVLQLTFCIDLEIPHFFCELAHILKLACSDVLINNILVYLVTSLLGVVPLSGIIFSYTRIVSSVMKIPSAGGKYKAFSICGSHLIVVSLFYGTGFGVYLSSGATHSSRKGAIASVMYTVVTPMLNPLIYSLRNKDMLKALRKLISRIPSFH
Method in brief: as §1

Odorant receptor agonist call, inactive:
CCCC(S)CCOC(C)=O (stereo not drawn)
CCCCCC(S)C(C)CO (stereo not drawn)
CC(CO)CS (stereo not drawn)
CCCCCC(=O)C(C)C(C)=O (stereo not drawn)
CC(=O)c1c(C)c([N+](=O)[O-])c(C(C)(C)C)c([N+](=O)[O-])c1C
CCC1OC(=O)C(O)=C1C (stereo not drawn)
CCCCCCC=CCCC=O
CC1=C(O)C(=O)C(C)O1 (stereo not drawn)
CCC1OC(C)=C(O)C1=O (stereo not drawn)
CCC(S)C(C)CO (stereo not drawn)
CC1CCCCCCCCCCCCC(=O)C1 (stereo not drawn)
CCCCC(S)C(C)CO (stereo not drawn)
Cc1cnc(C)c(C)n1
CC1=C(O)C(=O)OC1C (stereo not drawn)
CC1=NC(C)C(C)S1 (stereo not drawn)

What follows are compounds tested on T5, OR7G3 M29V. Details: stereoisomer not certain.
T5 sequence (whole entry): T4 sequence (whole entry) with M29V
Method in brief: as §1

Odorant receptor agonist call, inactive:
CCCC(S)CCOC(C)=O (stereo not drawn)
CCC1OC(=O)C(O)=C1C (stereo not drawn)
CCCCCCC=CCCC=O
CC1=C(O)C(=O)C(C)O1 (stereo not drawn)
CCC1OC(C)=C(O)C1=O (stereo not drawn)
Cc1cnc(C)c(C)n1
CC1=C(O)C(=O)OC1C (stereo not drawn)
CC1=NC(C)C(C)S1 (stereo not drawn)

The compounds below were run against T6, OR8A1 (Homo sapiens) (UniProt Q8NGG7). Details: stereoisomer not certain.
T6 sequence (whole entry): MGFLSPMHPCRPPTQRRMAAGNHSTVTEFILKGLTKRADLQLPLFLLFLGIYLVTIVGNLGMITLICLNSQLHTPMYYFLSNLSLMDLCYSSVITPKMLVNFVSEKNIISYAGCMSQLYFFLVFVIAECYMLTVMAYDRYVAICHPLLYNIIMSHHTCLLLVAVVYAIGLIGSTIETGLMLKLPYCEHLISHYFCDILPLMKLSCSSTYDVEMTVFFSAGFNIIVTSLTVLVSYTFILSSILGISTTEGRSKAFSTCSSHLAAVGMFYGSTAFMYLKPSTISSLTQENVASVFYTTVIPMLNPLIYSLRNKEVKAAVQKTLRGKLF
Method in brief: as §1

Odorant receptor agonist call, inactive:
CCCC(S)CCOC(C)=O (stereo not drawn)
CCCCCC(S)C(C)CO (stereo not drawn)
CC(CO)CS (stereo not drawn)
CCCCCC(=O)C(C)C(C)=O (stereo not drawn)
CC(=O)c1c(C)c([N+](=O)[O-])c(C(C)(C)C)c([N+](=O)[O-])c1C
CCC1OC(=O)C(O)=C1C (stereo not drawn)
CCCCCCC=CCCC=O
CC1=C(O)C(=O)C(C)O1 (stereo not drawn)
CCC1OC(C)=C(O)C1=O (stereo not drawn)
CCC(S)C(C)CO (stereo not drawn)
CC1CCCCCCCCCCCCC(=O)C1 (stereo not drawn)
CCCCC(S)C(C)CO (stereo not drawn)
Cc1cnc(C)c(C)n1
CC1=C(O)C(=O)OC1C (stereo not drawn)
CC1=NC(C)C(C)S1 (stereo not drawn)

These compounds were tested against T7, OR8B12 (Homo sapiens) (UniProt Q8NGG6). Details: stereoisomer not certain.
T7 sequence (whole entry): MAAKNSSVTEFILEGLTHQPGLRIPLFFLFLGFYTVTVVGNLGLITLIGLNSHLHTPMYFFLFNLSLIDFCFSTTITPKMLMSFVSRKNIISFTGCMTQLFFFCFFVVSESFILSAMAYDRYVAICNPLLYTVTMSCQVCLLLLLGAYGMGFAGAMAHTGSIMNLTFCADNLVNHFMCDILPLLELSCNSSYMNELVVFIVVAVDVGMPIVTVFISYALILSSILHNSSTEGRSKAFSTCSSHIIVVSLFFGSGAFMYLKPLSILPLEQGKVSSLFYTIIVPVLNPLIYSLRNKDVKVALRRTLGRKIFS
Method in brief: as §1

Odorant receptor agonist call, inactive:
CCCC(S)CCOC(C)=O (stereo not drawn)
CCCCCC(S)C(C)CO (stereo not drawn)
CC(CO)CS (stereo not drawn)
CCCCCC(=O)C(C)C(C)=O (stereo not drawn)
CC(=O)c1c(C)c([N+](=O)[O-])c(C(C)(C)C)c([N+](=O)[O-])c1C
CCC1OC(=O)C(O)=C1C (stereo not drawn)
CCCCCCC=CCCC=O
CC1=C(O)C(=O)C(C)O1 (stereo not drawn)
CCC1OC(C)=C(O)C1=O (stereo not drawn)
CCC(S)C(C)CO (stereo not drawn)
CC1CCCCCCCCCCCCC(=O)C1 (stereo not drawn)
CCCCC(S)C(C)CO (stereo not drawn)
Cc1cnc(C)c(C)n1
CC1=C(O)C(=O)OC1C (stereo not drawn)
CC1=NC(C)C(C)S1 (stereo not drawn)

Each compound was assayed against T8, OR8B2 (Homo sapiens) (UniProt Q96RD0). Details: stereoisomer not certain.
T8 sequence (whole entry): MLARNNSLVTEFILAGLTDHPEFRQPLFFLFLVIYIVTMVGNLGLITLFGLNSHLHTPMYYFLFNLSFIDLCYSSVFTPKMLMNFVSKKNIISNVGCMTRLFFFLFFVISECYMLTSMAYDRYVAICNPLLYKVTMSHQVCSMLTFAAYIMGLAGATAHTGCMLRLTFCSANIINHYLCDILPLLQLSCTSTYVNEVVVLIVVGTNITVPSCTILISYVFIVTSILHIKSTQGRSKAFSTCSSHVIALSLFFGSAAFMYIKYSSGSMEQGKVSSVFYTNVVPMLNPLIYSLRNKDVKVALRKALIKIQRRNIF
Method in brief: as §1

Odorant receptor agonist call, inactive:
CCCC(S)CCOC(C)=O (stereo not drawn)
CCCCCC(S)C(C)CO (stereo not drawn)
CC(CO)CS (stereo not drawn)
O=c1ccc2ccccc2o1
CCCCCC(=O)C(C)C(C)=O (stereo not drawn)
CC(=O)c1c(C)c([N+](=O)[O-])c(C(C)(C)C)c([N+](=O)[O-])c1C
CCC1OC(=O)C(O)=C1C (stereo not drawn)
CCCCCCC=CCCC=O
CC1=C(O)C(=O)C(C)O1 (stereo not drawn)
CCC1OC(C)=C(O)C1=O (stereo not drawn)
CCC(S)C(C)CO (stereo not drawn)
CC1CCCCCCCCCCCCC(=O)C1 (stereo not drawn)
CCCCC(S)C(C)CO (stereo not drawn)
Cc1cnc(C)c(C)n1
CC1=C(O)C(=O)OC1C (stereo not drawn)
CC1=NC(C)C(C)S1 (stereo not drawn)

Odorant receptor agonist call, active:
O=C1CCOc2ccccc21

What follows are compounds tested on T9, OR8B2 L164F. Details: stereoisomer not certain.
T9 sequence (whole entry): T8 sequence (whole entry) with L164F
Method in brief: as §1

Odorant receptor agonist call, inactive:
CCCC(S)CCOC(C)=O (stereo not drawn)
CCC1OC(=O)C(O)=C1C (stereo not drawn)
CCCCCCC=CCCC=O
CC1=C(O)C(=O)C(C)O1 (stereo not drawn)
CCC1OC(C)=C(O)C1=O (stereo not drawn)
Cc1cnc(C)c(C)n1
CC1=C(O)C(=O)OC1C (stereo not drawn)
CC1=NC(C)C(C)S1 (stereo not drawn)
